According to ChEMBL document CHEMBL1129660, “Studies on 6-aminoquinolones: synthesis and antibacterial evaluation of 6-amino-8-methylquinolones” (J Med Chem, 1996):
Converted amounts (≈) assume the structure as drawn.

What was measured:
Assay type in all cases: functional
[1] = system: Staphylococcus aureus; experiment: Antibacterial activity against Staphylococcus aureus ATCC 6538
Method in brief: (§1)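 MICs (µg/mL) determined by conventional agar dilution against a panel of eight Gram-negative and five Gram-positive reference strains.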

[2] = system: Enterococcus faecalis; experiment: Antibacterial activity tested against Streptococcus faecalis LEP Br; method in brief: as §1
[3] = system: Klebsiella pneumoniae; experiment: Antibacterial activity tested against Klebsiella pneumoniae (Klebsiella pneumoniae) ATCC 10031; method in brief: as §1
[4] = system: Providencia stuartii; experiment: Antibacterial activity tested against Providencia stuartii CNUR 5; method in brief: as §1
[5] = system: Enterobacter cloacae; experiment: Antibacterial activity tested against Enterobacter cloacae OMNFI 174
[6] = system: Staphylococcus aureus; experiment: Antibacterial activity against Staphylococcus aureus MPR 5; method in brief: as §1
[7] = system: Pseudomonas aeruginosa; experiment: Antibacterial activity tested against P. ae (Pseudomonas aeruginosa) ATCC 9027; method in brief: as §1
[8] = Geometric mean of antibacterial activity (Gram -ve bacteria) of the compound
Method in brief: (§2)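 Geometric means calculated from agar-dilution MICs (µg/mL), taken separately across the five Gram-positive and the eight Gram-negative panel strains.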

[9] = system: Escherichia coli; experiment: Antibacterial activity tested against Escherichia coli ATCC 8739; method in brief: as §1
[10] = system: Shigella; experiment: Antibacterial activity tested against Shigella enteritidis; method in brief: as §1
[11] = system: Escherichia coli; experiment: Antibacterial activity tested against Escherichia coli ISF 432; method in brief: as §1
[12] = system: Staphylococcus epidermidis; experiment: Antibacterial activity tested against Staphylococcus epidermidis CPHL A2; method in brief: as §1
[13] = system: Staphylococcus epidermidis; experiment: Antibacterial activity tested against Staphylococcus epidermidis HCF Berset C; method in brief: as §1
[14] = system: Proteus vulgaris; experiment: Antibacterial activity tested against Proteus vulgaris CNUR 5; method in brief: as §1
[15] = system: Bacteria; experiment: Geometric mean of antibacterial activity (Gram +ve bacteria) of the compound; method in brief: as §2

| MIC [1] [µg/mL] | MIC [2] [µg/mL] | MIC [3] [µg/mL] | MIC [4] [µg/mL] | MIC [5] [µg/mL] | MIC [6] [µg/mL] | MIC [9] [µg/mL] | MIC [10] [µg/mL] | MIC [11] [µg/mL] | MIC [12] [µg/mL] | MIC [13] [µg/mL] | MIC [14] [µg/mL] | SMILES | MIC [7] [µg/mL] | Geometric mean [8] | Geometric mean [15] |
| --- | --- | --- | --- | --- | --- | --- | --- | --- | --- | --- | --- | --- | --- | --- | --- |
| 0.03 (≈ 0.0871 µM) | 0.25 (≈ 0.726 µM) | 0.125 (≈ 0.363 µM) | 2 (≈ 5.81 µM) | 16 (≈ 46.5 µM) | 0.03 (≈ 0.0871 µM) | 0.125 (≈ 0.363 µM) | 0.5 (≈ 1.45 µM) | 0.03 (≈ 0.0871 µM) | 0.03 (≈ 0.0871 µM) | 0.03 (≈ 0.0871 µM) | 2 (≈ 5.81 µM) | Cc1c(N2CCCCC2)c(F)cc2c(=O)c(C(=O)O)cn(C3CC3)c12 | 1 (≈ 2.9 µM) | 0.591 | 0.046 |
| 0.125 (≈ 0.337 µM) | 2 (≈ 5.38 µM) | 0.016 (≈ 0.0431 µM) | 4 (≈ 10.8 µM) | 2 (≈ 5.38 µM) | 0.125 (≈ 0.337 µM) | 0.016 (≈ 0.0431 µM) | 1 (≈ 2.69 µM) | 0.016 (≈ 0.0431 µM) | 0.25 (≈ 0.673 µM) | 0.25 (≈ 0.673 µM) | 64 (≈ 172 µM) | Cc1c(N2CCCC(CO)C2)c(N)cc2c(=O)c(C(=O)O)cn(C3CC3)c12 (stereo not given) | 2 (≈ 5.38 µM) | 0.504 | 0.287 |
| 16 (≈ 39.2 µM) | 64 (≈ 157 µM) | 0.25 (≈ 0.612 µM) | 8 (≈ 19.6 µM) | 8 (≈ 19.6 µM) | 16 (≈ 39.2 µM) | 0.125 (≈ 0.306 µM) | 4 (≈ 9.79 µM) | 0.125 (≈ 0.306 µM) | 8 (≈ 19.6 µM) | 16 (≈ 39.2 µM) | > 128 | Cc1c(N2CCN(C)CC2)c(N)cc2c(=O)c(C(=O)O)cn(-c3ccc(O)cc3)c12 | 8 (≈ 19.6 µM) | 2.378 | 18.37 |
| 64 (≈ 167 µM) | 32 (≈ 83.4 µM) | 64 (≈ 167 µM) | 64 (≈ 167 µM) | 64 (≈ 167 µM) | 16 (≈ 41.7 µM) | 64 (≈ 167 µM) | 64 (≈ 167 µM) | 64 (≈ 167 µM) | 32 (≈ 83.4 µM) | 8 (≈ 20.9 µM) | 64 (≈ 167 µM) | Cc1c(N2CCC(C)CC2)c(N(C)C)cc2c(=O)c(C(=O)O)cn(C3CC3)c12 | 64 (≈ 167 µM) | 64 | 24.251 |
| 64 (≈ 156 µM) | 128 (≈ 312 µM) | 1 (≈ 2.44 µM) | 16 (≈ 39 µM) | 16 (≈ 39 µM) | 128 (≈ 312 µM) | 1 (≈ 2.44 µM) | 16 (≈ 39 µM) | 1 (≈ 2.44 µM) | 128 (≈ 312 µM) | 128 (≈ 312 µM) | > 128 | Cc1c(N2CCN(C)CC2)c(N)cc2c(=O)c(C(=O)O)cn(-c3ccc(F)cc3)c12 | 128 (≈ 312 µM) | 9.513 | 111.43 |
| 0.125 (≈ 0.352 µM) | 2 (≈ 5.63 µM) | 0.03 (≈ 0.0844 µM) | 0.5 (≈ 1.41 µM) | 1 (≈ 2.81 µM) | 0.125 (≈ 0.352 µM) | 2 (≈ 5.63 µM) | 1 (≈ 2.81 µM) | 0.03 (≈ 0.0844 µM) | 0.25 (≈ 0.703 µM) | 0.2 (≈ 0.563 µM) | 32 (≈ 90 µM) | Cc1c(N2CCCCCC2)c(N)cc2c(=O)c(C(=O)O)cn(C3CC3)c12 | 4 (≈ 11.3 µM) | 0.763 | 0.275 |
| 0.06 (≈ 0.162 µM) | 1 (≈ 2.69 µM) | 0.03 (≈ 0.0808 µM) | 0.5 (≈ 1.35 µM) | 1 (≈ 2.69 µM) | 0.06 (≈ 0.162 µM) | 0.06 (≈ 0.162 µM) | 1 (≈ 2.69 µM) | 0.03 (≈ 0.0808 µM) | 0.06 (≈ 0.162 µM) | 0.125 (≈ 0.337 µM) | 16 (≈ 43.1 µM) | Cc1c(N2CC(C)OC(C)C2)c(N)cc2c(=O)c(C(=O)O)cn(C3CC3)c12 (stereo not given) | 4 (≈ 10.8 µM) | 0.451 | 0.122 |
| 128 (≈ 341 µM) | 128 (≈ 341 µM) | 128 (≈ 341 µM) | 128 (≈ 341 µM) | 128 (≈ 341 µM) | 4 (≈ 10.7 µM) | 128 (≈ 341 µM) | 128 (≈ 341 µM) | 32 (≈ 85.2 µM) | 16 (≈ 42.6 µM) | 16 (≈ 42.6 µM) | 128 (≈ 341 µM) | Nc1cc2c(=O)c(C(=O)O)cn(C3CC3)c2cc1N1CCc2ccccc2C1 | 128 (≈ 341 µM) | 107.635 | 27.857 |
